The record followed here is ChEMBL document CHEMBL4513216, “Probing the Open Global Health Chemical Diversity Library for Multistage-Active Starting Points for Next-Generation Antimalarials” (ACS Infect Dis, 2020).

The nature of the data set: Toxicity liver stage against HepG2, at 10uM. Format: cell-based. Also on record: test concentration 10 uM, cell line HepG2-A16-CD81EGFP. Conditions: human, HepG2-A16-CD81EGFP cells; read-out: INHIBITION
The method, boiled down: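 Uninfected HepG2-A16-CD81EGFP cells, 3 × 10^3 per well, 1536-well, plated on prespotted compound at 10 μM final, parasite-free screening media added to match infected plates; puromycin 10 μM positive, DMSO 0.5% negative; run in parallel with 48 h PbLuc assay at 37 °C, 5% CO2; viability by CellTiter-Glo luminescence, normalized to controls.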
For the compound `Cc1c(C(=O)O)sc2nc(Cc3ccccc3)nc(N)c12`, the cytotoxicity at 10 µM was -0.924%.
Take `Cc1ccccc1C(=O)Nc1ccc([C@H]2OCC(=O)N(C)[C@@H]2CO)cc1`: the cytotoxicity at 10 µM was 0.461%.
`CCOC(=O)c1nc(COc2ccc(CC(N)=O)cc2)no1`: the cytotoxicity at 10 µM is -6.24%.
Take `COc1ccc2nnc(CCC(=O)Nc3nc4c(s3)CCCC4)n2n1`: the cytotoxicity at 10 µM was -6.98%.
As to `Cc1nnsc1C(=O)NCc1nn(C)c2c1COCC2`, the cytotoxicity at 10 µM was -0.543%.
As to `CCOCC(=O)NCC(CC)(OC)c1ccccc1` (configuration not stated), the cytotoxicity at 10 µM is -0.478%.
Consider `CCn1cc2c(n1)C(COCC1CC1)CN(C(=O)c1ccsc1)C2` (configuration not stated), for which the cytotoxicity at 10 µM worked out at 18.6%.
As for `O=C(N1CCCC1)C12CC(CN1Cc1nccs1)C2`, the cytotoxicity at 10 µM was -11.5%.
Consider `CN1Cc2ccccc2CC2(CCN(c3ncc(F)cn3)CC2)C1=O`, for which the cytotoxicity at 10 µM came out at 6.59%.
For the compound `O=C1CCC2(CCCN(c3ncc(F)cn3)CC2)N1Cc1ccccc1` (configuration not stated), the cytotoxicity at 10 µM is 2.87%.
For `O=C(O)c1nnn(Cc2cccc(C(F)(F)F)c2)c1-c1ccccn1`, the cytotoxicity at 10 µM came to 2.27%.
For the compound `COc1cccc([C@@]2(O)CC[C@@H]3CN(C(=O)c4cn(C)nc4C)C[C@@H]32)c1`, the cytotoxicity at 10 µM stood at 3.51%.
For the compound `Oc1cc(C2CCCCN2CC2CC2)nc(-c2ccncc2)n1` (configuration not stated), the cytotoxicity at 10 µM is 9.77%.
For `Cc1cc(N2CCC(Cc3ccncc3)C2)ncn1` (configuration not stated) the value was 0.328%.
For `Cc1cc(N2CCC(Cc3cccnc3)C2)ncn1` (configuration not stated) the value was -2.15%; for `CC1(c2cc[nH]n2)CCN(C(=O)c2ccc(Cl)cc2)CC1`, 0.812%.
In the case of `COCCN1CCC(c2ncc(C(=O)N3CCOCC3)c(C)n2)CC1`, the cytotoxicity at 10 µM is 1.36%.
Under `c1cc(N2CCCCC2)ccc1-c1noc(CN2CCOCC2)n1` stands -1.59%; under `O=C(CC1CCCC1)N1CCC(c2cc3ncccc3c(O)n2)CC1`, -24.7%; under `COc1ccccc1Oc1cncc(C2CCCN(C)C2)n1` (configuration not stated), -3.8%.
Take `CC(=O)N1CCCC(c2ccnc(N(C)C)n2)C1` (configuration not stated): the cytotoxicity at 10 µM was -16.2%.
Take `Cc1cnc(N)c(C(=O)C2CCN(C(=O)c3cnc(C)nc3C)CC2)c1`: the cytotoxicity at 10 µM was -18%.
In the case of `CC(=O)N1CCC(c2ccnc(Nc3cncnc3)n2)CC1`, the cytotoxicity at 10 µM is -33.2%.
Turning to `c1cnc2[nH]c(C3CCCC3)c(CN3CCCCC3)c2c1`, the cytotoxicity at 10 µM is -26.9%.
As for `CN(CC(=O)Nc1cnn(-c2ccccc2S(C)(=O)=O)c1)C1CC1`, the cytotoxicity at 10 µM was 0.315%.
Under `CN1CCOC(CNCC(=O)NCCc2ccc(F)cc2)C1` (configuration not stated) stands 1.38%; under `CN(C)c1cc2c(nn1)CCN(C(=O)c1cc3c(s1)CCCC3)C2`, -6.3%; under `N#CC1(C(=O)N2CCC(Nc3cccnn3)CC2)CCCCC1`, 2.87%.
On to `CCOCCCC(=O)N1CCN(C(=O)Cc2cccc(OC)c2)CC1`, for which the cytotoxicity at 10 µM was -1.86%.
Consider `N#CCCNC(=O)CSc1cc(F)ccc1F`, for which the cytotoxicity at 10 µM was -3.74%.
Regarding `Cc1nc(NC(=O)C(C)N2CCN(c3cnccn3)CC2)sc1C` (configuration not stated), the cytotoxicity at 10 µM came out at 4.75%.
For `CCNC(=O)CCN1CCCC1c1cccc2c1OCCO2` (configuration not stated) the value was -4%.
Regarding `CCOc1cc(CN(C)CC(C)(C)O)ccc1OC(F)F`, the cytotoxicity at 10 µM is 2.31%.
Consider `COc1ccc(S(=O)(=O)NC(=O)c2c(C)noc2C(C)C)cc1OC`, for which the cytotoxicity at 10 µM is -2.23%.
Consider `CCCC(=O)NCC(=O)NC1CC(C)(C)Cc2oc(C)cc21` (configuration not stated), for which the cytotoxicity at 10 µM was -4.32%.
On to `Cc1nccn1CCCNC(=O)C1CCCCN1Cc1ccncc1` (configuration not stated), for which the cytotoxicity at 10 µM is -8.18%.
On to `CCSc1ccc(NC(=O)NC(C)c2c(C)noc2C)cn1` (configuration not stated), for which the cytotoxicity at 10 µM was -3.69%.
In the case of `CCOc1ccc(NC(=O)N(CCC#N)Cc2ccccn2)cc1F`, the cytotoxicity at 10 µM is -6%.
With `CC(C)c1nc(C2CCCN2c2ccnc(C3CCCC3)n2)no1` (configuration not stated), the cytotoxicity at 10 µM came to 28.5%.
As for `Cc1c(C(=O)NCCC(=O)N2CCOCC2)oc2c(C)cccc12`, the cytotoxicity at 10 µM is -1.96%.
For the compound `Cc1ccc(OCC(=O)N(C)Cc2ccc(F)cc2)cn1`, the cytotoxicity at 10 µM worked out at 7.88%.
In the case of `CN(C)CC(=O)N1Cc2nc(C(=O)N3CCCN(C)CC3)oc2C1`, the cytotoxicity at 10 µM is -105%.
Turning to `Cn1c2c(c(=O)n1C)CN(C(=O)c1cnccn1)CCC2`, the cytotoxicity at 10 µM is -113%.
On to `O=C(c1ccc(C2CCCN2)s1)N1CC=CC1` (configuration not stated), for which the cytotoxicity at 10 µM is 1.33%.
On to `Cc1ccc(-c2nnc(CN3CCOCC(CO)C3)o2)n1C` (configuration not stated), for which the cytotoxicity at 10 µM is -3.28%.
For `Cc1ccccc1C(C(=O)O)N(C)CC1CCOCC1` (configuration not stated), the cytotoxicity at 10 µM was 3.88%.
Under `Cc1ccc(N2CC[C@]3(O)CCN(CCN4CCCC4=O)C[C@@H]3C2)nn1` stands -10.1%.
Consider `COc1ncccc1NC(=O)N(CC(C)C)C1CC1`, for which the cytotoxicity at 10 µM is -0.874%.
Turning to `Cc1ccc(C)c(CS(=O)(=O)CC(=O)NCCCOC(C)C)c1`, the cytotoxicity at 10 µM was -2.51%.
For `Cc1cc(C)n(CC2CCCN2C(=O)c2cncnc2C)n1` (configuration not stated), the cytotoxicity at 10 µM was -2.98%.
Consider `Cc1noc(C(C)N2CCN(Cc3nc(C)c(C)o3)CC2)n1` (configuration not stated), for which the cytotoxicity at 10 µM stood at 0.397%.
For the compound `CC1CCN(Cc2ccc(CNC(=O)c3ccn(C)c(=O)c3)cc2)CC1`, the cytotoxicity at 10 µM was -2.94%.
Turning to `Cn1ccc(C(=O)NCc2ccc(CN3CCCC3)cc2)cc1=O`, the cytotoxicity at 10 µM is -13.5%.
For `CCc1nc2n(n1)CC(NCc1cnn(Cc3ccccc3)c1)CC2` (configuration not stated) the value was -10.4%; for `Cc1ccc(-n2cc(C(=O)N3CCCC(n4cccn4)C3)nn2)cc1` (configuration not stated), -20.3%; for `O=C(NCCCn1ccnc1)NCC(c1ccco1)N1CCCC1` (configuration not stated), -8.86%.
For `CCn1cnnc1CNC(=O)N1CCN(Cc2ccco2)CC1`, the cytotoxicity at 10 µM was -17.4%.
Regarding `CCc1nc(CN2CCCC(NCc3nc(C)c(C)o3)C2)no1` (configuration not stated), the cytotoxicity at 10 µM was -12.1%.
For the compound `O=C(CCc1nccs1)N1CCN(c2nccs2)CC1`, the cytotoxicity at 10 µM was -21.8%.
`CC(C)c1nc(CN2CCOCC2)cs1`: the cytotoxicity at 10 µM was -7.49%.
Regarding `CCc1nc(CN2CCCN(C(=O)C3CCOCC3)CC2)cs1`, the cytotoxicity at 10 µM was -8.11%.
Turning to `O=C(O)c1csc(S(=O)(=O)Nc2cccc(OCC(F)(F)F)c2)c1`, the cytotoxicity at 10 µM is -13.1%.
Take `O=C(CN1CCc2cncnc2C1)NCCOc1ccccc1`: the cytotoxicity at 10 µM is -6.78%.
Turning to `Cc1ccc(CC(=O)N2CCCC(c3nc(C)cs3)C2)cn1` (configuration not stated), the cytotoxicity at 10 µM was -8.13%.
On to `CC(C)N1CCc2nnc(COc3cncnc3)n2CC1`, for which the cytotoxicity at 10 µM came out at 2.7%.
Take `c1nc(CN2CCC3(CC2)COCCN3CC2CC2)c[nH]1`: the cytotoxicity at 10 µM was -1.26%.
`CN(C)CCOCc1cncc2c1CCN(C1CCOC1)C2` (configuration not stated): the cytotoxicity at 10 µM was 9.68%.
For `Cc1ccc(N2CCO[C@H]3[C@H](OCC(=O)N4CCCC4)CC[C@@H]32)cc1` the value was -1.03%; for `c1coc(CN2CCO[C@H]3[C@H](OCC4CC4)CC[C@@H]32)c1`, 5.22%; for `CN(Cc1ccco1)[C@@H]1CN(C(=O)c2cnccn2)C[C@@H]2CCCO[C@@H]21`, 3.25%.
As for `c1cncc(OC[C@@H]2CCC[C@@]23CNCCO3)c1`, the cytotoxicity at 10 µM was 10.5%.
With `O=C(CN1C[C@H]2CC(OCc3ccccc3)C[C@H]2C1)N1CCOCC1` (some centres not stated), the cytotoxicity at 10 µM is -9.92%.
